Calls of active or inactive are those of the source. The calls are words filed in the database; no cut-off is given here.
How the values were obtained:
[1] = biological target: T1, Cruzipain (Trypanosoma cruzi, UniProt P25779); test: Inhibition of Trypanosoma cruzi cruzain assessed as Z-Phe-Arg-aminomethylcoumarin cleavage
[2] = Inhibition of beta lactamase
In short: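 AmpC β-lactamase (1 nM final) with CENTA substrate (100 μM final; Km 48 μM) in 50 mM potassium phosphate, pH 7.0. Cleavage was read as absorbance at 405 nm over 3 min, and activity was taken from initial rates. Each compound was run twice: without Triton X-100 after a 5 min enzyme preincubation before substrate, and with 0.01% Triton X-100 with no preincubation. Inhibition was then compared between the two conditions.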

[3] = biological target: T1, Cruzipain; test: Inhibition of Trypanosoma cruzi cruzain assessed as Z-Phe-Arg-aminomethylcoumarin cleavage by competitive binding assay
In short: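 Cruzain (0.4 nM) in 0.1 M sodium acetate pH 5.5, 5 mM DTT, 0.01% Triton X-100. Each compound tested at four or more concentrations against seven Z-FR-AMC levels (0.31-20 μM, 2-fold steps). Activity from initial rates over 5 min. Ki derived from Lineweaver-Burk and Dixon plots.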

T1 sequence (P25779 whole entry): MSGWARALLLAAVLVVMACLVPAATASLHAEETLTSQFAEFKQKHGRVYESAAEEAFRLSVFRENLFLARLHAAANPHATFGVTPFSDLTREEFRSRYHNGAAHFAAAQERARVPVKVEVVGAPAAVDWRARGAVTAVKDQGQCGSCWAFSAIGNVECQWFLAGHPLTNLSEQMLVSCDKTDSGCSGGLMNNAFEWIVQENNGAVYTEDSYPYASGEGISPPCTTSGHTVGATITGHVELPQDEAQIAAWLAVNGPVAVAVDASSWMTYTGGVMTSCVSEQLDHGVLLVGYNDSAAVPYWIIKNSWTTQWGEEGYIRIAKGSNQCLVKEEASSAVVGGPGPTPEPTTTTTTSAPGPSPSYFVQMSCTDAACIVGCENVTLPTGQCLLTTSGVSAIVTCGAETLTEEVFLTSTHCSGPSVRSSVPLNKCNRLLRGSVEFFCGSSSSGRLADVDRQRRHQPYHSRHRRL

Structure (SMILES) | IC50 [1] [nM] | inhibition [2] | Ki [3] [nM]
O=C(CNC(=O)c1ccc(Cl)cc1)OCC(=O)c1ccc2c(c1)OCCO2 | 500 | inactive | 
COc1ccc(Cl)cc1NC(=O)COC(=O)C(CC(C)C)N1C(=O)C2CC=CCC2C1=O (stereo unspecified) | 1000 | inactive | 
Clc1ccc2[nH]c3c(NCCCN4CCOCC4)ncnc3c2c1 |  |  | 2000
O=C(CNC(=O)c1ccc(Cl)cc1)OC(C(=O)Nc1ccc(Cl)cc1C(F)(F)F)c1ccccc1 (stereo unspecified) | 700 | inactive | 
Cc1ccccc1OCC(=O)NCC(=O)OCC(=O)c1ccc2ccccc2c1 | 700 | inactive | 
Cc1cc(NC(=O)COC(=O)C(Cc2ccccc2)NC(=O)c2ccco2)no1 (stereo unspecified) | 38000 | inactive | 
Cc1cc(C(=O)NCC(=O)OC(C(=O)Nc2cc(C(F)(F)F)ccc2Cl)c2ccccc2)ccc1[N+](=O)[O-] (stereo unspecified) | 400 | inactive | 
CC(C)C(NC(=O)c1ccco1)C(=O)NCC(c1ccco1)N1CCCCC1 (stereo unspecified) | 7000 | inactive | 6000
O=C(CNC(=O)c1ccccc1)OC(C(=O)Nc1cc(C(F)(F)F)ccc1Cl)c1ccccc1 (stereo unspecified) | 300 | inactive | 65
COCCn1c(C)cc(C(=O)COC(=O)CNC(=O)c2ccccc2)c1C | 18000 | inactive | 
Cc1cc(NC(=O)COC(=O)C(Cc2c[nH]c3ccccc23)NC(=O)c2ccc(F)cc2)no1 (stereo unspecified) | 3000 | inactive | 
COc1ccc(NC(=O)COC(=O)C(CC(C)C)N2C(=O)C3CC=CCC3C2=O)cc1Cl (stereo unspecified) |  |  | 800
CC(NC(=O)c1ccccc1Cl)C(=O)OC(C(=O)Nc1cc(C(F)(F)F)ccc1Cl)c1ccccc1 (stereo unspecified) | 11000 | inactive | 

Reference: ChEMBL document CHEMBL1177731, “Complementarity between a docking and a high-throughput screen in discovering new cruzain inhibitors” (J Med Chem, 2010)
